ChEMBL document CHEMBL3120099, “Novel S1P(1) receptor agonists--part 2: from bicyclo[3.1.0]hexane-fused thiophenes to isobutyl substituted thiophenes” (J Med Chem, 2014)
One block for each compound: values may come before it. Active and inactive are the calls of the source. The rule behind the calls is not given here.

Columns and labels:
[1] = Half life in Wistar rat at 1 mg/kg, iv; assay type: ADME, organism-based; design: dose 1 mg/kg, route intravenous; details: in vivo
Procedure, shortened: (§1)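 Male Wistar rats (~250 g), jugular vein and carotid artery catheters implanted 2 days before dosing under isoflurane with buprenorphine analgesia. 1 mg/kg given as a 5 min jugular infusion in aqueous mixed micellar vehicle (phospholipids, bile acids). Serial EDTA blood sampling up to 24 h. Plasma analysed by LC-MS-MS after methanol precipitation. Noncompartmental analysis.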

[2] = Plasma concentration in Wistar rat at 10 mg/kg, po after 6 days; assay type: ADME, organism-based; design: dose 10 mg/kg, route oral
[3] = Intrinsic clearance in Wistar rat hepatocytes assessed per 10^6 cells at 1 uM by LC-MS/MS analysis; assay type: ADME, cell-based, Hepatocyte; details: read-out: CLH
Procedure, shortened: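 Male rat hepatocytes from two-step collagenase perfusion (viability ≥85%), plated at 5.0 × 10^5 viable cells/mL on collagen and preincubated ~3 h at 37 °C, 5% CO2. Compound at 1 µM final. Duplicate wells sampled at 0–24 h with methanol/0.3% SDS. LC-MS-MS (MRM). CLint from initial first-order disappearance rates.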

[4] = Cmax in Wistar rat plasma at 10 mg/kg, po; assay type: ADME, organism-based; design: dose 10 mg/kg, route oral
Procedure, shortened: (§2)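 Male Wistar rats given 10 mg/kg orally in 5% DMSO/succinylated gelatin. At selected times, anesthesia with thiobutobarbital 150 mg/kg ip, laparotomy and thoracic lymph duct catheter. Mesenteric lymph collected for at least 10 min, with a plasma sample at mid-collection. Methanol precipitation, then LC-MS-MS with internal standard.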

[5] = Plasma concentration in Wistar rat at 10 mg/kg, po after 3 days; assay type: ADME, organism-based; design: dose 10 mg/kg, route oral
[6] = Plasma concentration in Wistar rat at 10 mg/kg, po after 3 hrs; assay type: ADME, organism-based; design: dose 10 mg/kg, route oral
Rattus norvegicus [7] = experiment: Lymphopenic activity in Wistar rat assessed as reduction in blood lymphocyte count at 10 mg/kg, po after 72 hrs; assay type: functional
Procedure, shortened: (§3)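 Normotensive male Wistar rats given 1–10 mg/kg by gavage in 5% DMSO/7.5% succinylated gelatin. Blood taken before and 3, 6 and 24 h after dosing, with later times for some compounds. Lymphocytes counted by hematology analyzer. % LC change calculated per animal relative to the predose value (=100%). Mean ± SEM.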

[8] = Cmax in Wistar rat at 10 mg/kg, po; assay type: ADME, organism-based; design: dose 10 mg/kg, route oral; details: in vivo
Procedure, shortened: (§4)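 Male Wistar rats (~250 g), 10 mg/kg by gavage as a DMSO solution added to 7.5% succinylated gelatin in water (5% DMSO final). Sublingual blood under light isoflurane predose and at 0.5, 1, 2, 3, 4, 6, 8, 24 h into EDTA. Plasma LC-MS-MS after methanol precipitation. Noncompartmental parameters. Bioavailability referenced to 1 mg/kg iv.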

Rattus norvegicus [9] = experiment: Clearance in Wistar rat at 1 mg/kg, iv; assay type: ADME, organism-based; design: dose 1 mg/kg, route intravenous; details: in vivo; procedure, shortened: as §1
[10] = Plasma concentration in Wistar rat at 10 mg/kg, po after 1.7 hrs; assay type: ADME, organism-based; design: dose 10 mg/kg, route oral; procedure, shortened: as §2
[11] = Oral bioavailability in Wistar rat at 10 mg/kg; assay type: ADME, organism-based; details: in vivo; procedure, shortened: as §4
[12] = Drug uptake in Wistar rat mesenteric lymph at 10 mg/kg, po after 1.7 hrs; assay type: ADME, organism-based, Mesenteric lymph node; design: dose 10 mg/kg, route oral; details: read-out: Drug uptake; procedure, shortened: as §2
[13] = AUC (0 to 24 hrs) in Wistar rat at 10 mg/kg, po; assay type: ADME, organism-based; design: time < 24 hr, dose 10 mg/kg, route oral; details: plasma
Rattus norvegicus [14] = experiment: Lymphopenic activity in Wistar rat assessed as reduction in blood lymphocyte count at 10 mg/kg, po after 24 hrs; assay type: functional; procedure, shortened: as §3
[15] = Plasma concentration in Wistar rat at 10 mg/kg, po after 6 hrs; assay type: ADME, organism-based; design: dose 10 mg/kg, route oral
[16] = Plasma concentration in Wistar rat at 10 mg/kg, po after 1 hr; assay type: ADME, organism-based; design: dose 10 mg/kg, route oral; procedure, shortened: as §2
[17] = Plasma concentration in Wistar rat at 10 mg/kg, po after 2.3 hrs; assay type: ADME, organism-based; design: dose 10 mg/kg, route oral; procedure, shortened: as §2
[18] = Drug uptake in Wistar rat mesenteric lymph at 10 mg/kg, po after 24.8 hrs; assay type: ADME, organism-based, Mesenteric lymph node; design: dose 10 mg/kg, route oral; details: read-out: Drug uptake; procedure, shortened: as §2
[19] = Drug uptake in Wistar rat mesenteric lymph at 10 mg/kg, po after 6 hrs; assay type: ADME, organism-based, Mesenteric lymph node; design: dose 10 mg/kg, route oral; details: read-out: Drug uptake; procedure, shortened: as §2
[20] = Drug uptake in Wistar rat mesenteric lymph at 10 mg/kg, po after 3 hrs; assay type: ADME, organism-based, Mesenteric lymph node; design: dose 10 mg/kg, route oral; details: read-out: Drug uptake; procedure, shortened: as §2
[21] = AUC (0 to 24 hrs) in Wistar rat mesenteric lymph at 10 mg/kg, po; assay type: ADME, organism-based, Mesenteric lymph node; design: time < 24 hr, dose 10 mg/kg, route oral; details: in vivo
[22] = Tmax in Wistar rat at 10 mg/kg, po; assay type: ADME, organism-based; design: dose 10 mg/kg, route oral; details: in vivo; procedure, shortened: as §4
Rattus norvegicus [23] = experiment: Lymphopenic activity in Wistar rat assessed as reduction in blood lymphocyte count at 10 mg/kg, po after 144 hrs; assay type: functional; procedure, shortened: as §3
Plasma = experiment: AUC (0 to 24 hrs) in Wistar rat plasma at 10 mg/kg, po; assay type: ADME, organism-based; design: time < 24 hr, dose 10 mg/kg, route oral; details: in vivo
[24] = Drug uptake in Wistar rat mesenteric lymph at 10 mg/kg, po after 2.3 hrs; assay type: ADME, organism-based, Mesenteric lymph node; design: dose 10 mg/kg, route oral; details: read-out: Drug uptake; procedure, shortened: as §2
[25] = Plasma concentration in Wistar rat at 10 mg/kg, po after 24 hrs; assay type: ADME, organism-based; design: dose 10 mg/kg, route oral
[26] = Tmax in Wistar rat mesenteric lymph at 10 mg/kg, po; assay type: ADME, organism-based, Mesenteric lymph node; design: dose 10 mg/kg, route oral; procedure, shortened: as §2
[27] = Lipophilicity, log D of the compound at pH 7.4; assay type: physicochemical; details: buffer
[28] = Drug uptake in Wistar rat mesenteric lymph at 10 mg/kg, po after 1 hr; assay type: ADME, organism-based, Mesenteric lymph node; design: dose 10 mg/kg, route oral; details: read-out: Drug uptake; procedure, shortened: as §2
[29] = Plasma concentration in Wistar rat at 10 mg/kg, po after 24.8 hrs; assay type: ADME, organism-based; design: dose 10 mg/kg, route oral; procedure, shortened: as §2
[30] = Cmax in Wistar rat mesenteric lymph at 10 mg/kg, po; assay type: ADME, organism-based, Mesenteric lymph node; design: dose 10 mg/kg, route oral; procedure, shortened: as §2
[31] = Volume of distribution at steady state in Wistar rat at 1 mg/kg, iv; assay type: ADME, organism-based; design: dose 1 mg/kg, route intravenous; details: in vivo, read-out: Vdss; procedure, shortened: as §1
[32] = Tmax in Wistar rat plasma at 10 mg/kg, po; assay type: ADME, organism-based; design: dose 10 mg/kg, route oral; procedure, shortened: as §2
[33] = target: Sphingosine 1-phosphate receptor 1 (Homo sapiens, UniProt P21453); experiment: Agonist activity at human recombinant S1P1 receptor expressed in CHO cells assessed as membrane-bound 35S-GTPgammaS incubated 30 mins prior to substrate addition measured after 1 hr by topcount scintillation counting analysis; assay type: functional, cell-based
[34] = target: Sphingosine 1-phosphate receptor 3 (Homo sapiens, UniProt Q99500); experiment: Agonist activity at human recombinant S1P3 receptor expressed in CHO cells assessed as membrane-bound 35S-GTPgammaS incubated 30 mins prior to substrate addition measured after 1 hr by topcount scintillation counting analysis; assay type: functional, cell-based
Rattus norvegicus [35] = experiment: Lymphopenic activity in Wistar rat assessed as reduction in blood lymphocyte count at 10 mg/kg, po after 3 hrs; assay type: functional; design: scale not given: the % may be the effect or the level left; procedure, shortened: as §3
Rattus norvegicus [36] = experiment: Lymphopenic activity in Wistar rat assessed as reduction in blood lymphocyte count at 10 mg/kg, po after 6 hrs; assay type: functional; design: scale not given: the % may be the effect or the level left; procedure, shortened: as §3
Rattus norvegicus [37] = experiment: Lymphopenic activity in Wistar rat assessed as reduction in blood lymphocyte count at 10 mg/kg, po after 96 hrs; assay type: functional; design: scale not given: the % may be the effect or the level left; procedure, shortened: as §3

Chain of Sphingosine 1-phosphate receptor 3 (Q99500 whole entry): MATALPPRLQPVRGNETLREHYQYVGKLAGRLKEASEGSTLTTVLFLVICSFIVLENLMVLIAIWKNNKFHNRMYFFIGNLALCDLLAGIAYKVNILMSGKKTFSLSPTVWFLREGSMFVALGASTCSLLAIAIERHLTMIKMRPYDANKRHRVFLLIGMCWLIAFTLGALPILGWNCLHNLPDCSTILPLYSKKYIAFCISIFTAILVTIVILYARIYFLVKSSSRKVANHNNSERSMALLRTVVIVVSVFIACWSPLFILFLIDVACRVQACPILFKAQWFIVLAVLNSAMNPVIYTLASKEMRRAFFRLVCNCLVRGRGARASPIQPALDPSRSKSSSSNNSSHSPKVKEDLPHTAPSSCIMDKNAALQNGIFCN
Chain of Sphingosine 1-phosphate receptor 1 (P21453 whole entry): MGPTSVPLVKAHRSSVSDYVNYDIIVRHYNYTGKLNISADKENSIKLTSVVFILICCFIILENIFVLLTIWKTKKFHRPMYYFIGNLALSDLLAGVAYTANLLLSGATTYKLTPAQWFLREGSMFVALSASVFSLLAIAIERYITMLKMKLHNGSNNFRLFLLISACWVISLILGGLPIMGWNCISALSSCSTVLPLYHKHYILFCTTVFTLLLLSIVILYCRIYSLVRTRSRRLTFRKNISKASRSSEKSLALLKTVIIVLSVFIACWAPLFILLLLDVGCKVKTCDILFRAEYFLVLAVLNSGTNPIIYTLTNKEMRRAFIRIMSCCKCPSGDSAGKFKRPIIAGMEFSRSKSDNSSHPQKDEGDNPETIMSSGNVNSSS

- half-life [1]: 21 h
- concentration at 144 h [2]: 66 ng/mL
- hepatocyte CLint at 1 µM [3]: 3.1 µL/min/1e6 cells
- Cmax [4]: 911 ng/mL
- concentration at 72 h [5]: 236 ng/mL
- concentration at 3 h [6]: 132 ng/mL
- Cmax [8]: 1450 ng/mL
- clearance (Rattus norvegicus [9]): 2 mL/min/kg
- concentration at 1.7 h [10]: 58.1 ng/mL
- bioavailability [11]: > 33%
- concentration at 1.7 h [12]: 4340 ng/mL
- AUC(0-t) at 24 h [13]: 28100 ng·h/mL
- concentration at 6 h [15]: 911 ng/mL
- concentration at 1 h [16]: 44.4 ng/mL
- concentration at 2.3 h [17]: 123 ng/mL
- concentration at 24.8 h [18]: 684 ng/mL
- concentration at 6 h [19]: 4590 ng/mL
- concentration at 3 h [20]: 8090 ng/mL
- AUC [21]: 70500 ng·h/mL
- Tmax [22]: 6 h
- AUC (Plasma): 1660 ng·h/mL
- concentration at 2.3 h [24]: 4600 ng/mL
- concentration at 24 h [25]: 530 ng/mL
- Tmax [26]: 3 h
- logD [27]: 4.3
- concentration at 1 h [28]: 5790 ng/mL
- concentration at 24.8 h [29]: 680 ng/mL
- Cmax [30]: 8090 ng/mL
- Vd [31]: 3.5 L/kg
- Tmax [32]: 6 h
- EC50 [33]: 4.6 nM
- EC50 [34]: 8.9 nM
Compound: CCc1cc(-c2noc(-c3sc(CC)c4c3CCC(C)(C)C4)n2)cc(C)c1OC[C@@H](O)CNC(=O)CO
- Activity (Rattus norvegicus [7]): Active
- Activity (Rattus norvegicus [14]): Active
- Activity (Rattus norvegicus [23]): Active

Compound: Cc1cc(-c2noc(-c3sc(C)c4c3C[C@@H]3[C@H]4C3(C)C)n2)cc(C)c1OCC(O)CNC(=O)CO (mixture of isomers)
- Activity (Rattus norvegicus [35]): -66%
- Activity (Rattus norvegicus [36]): -69%
- % change in blood lymphocyte count from predose (Rattus norvegicus [14]): -73%
- Activity (Rattus norvegicus [37]): 30%
